Compound activity: PubChem, several laboratories
Hits are enriched below; roughly 4% of the tested compounds scored in any of these assays.
PHOSPHO1 inh: blocks human PHOSPHO1 phosphatase activity; Q8TCT1; inhibition, % at 13.3 µM; AID 1565; recombinant PHOSPHO1, absorbance phosphatase assay; actives 1.1% (n = 290,000); in the data active = inhibition above about 60%
KCNK3 inh: human KCNK3 channel inhibition, primary screen; O14649; CHO-KCNK3 thallium flux, FluxOR fluorescence; hits give low values; B-score at 10 µM; actives 0.84% (n = 340,000);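 active = B-score under library mean minus 4 SD, starting fluorescence ratio at most library mean plus 5 SD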;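 also: more negative B-score means stronger inhibition of thallium flux through KCNK3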
KCNK9 block: inhibitors of human KCNK9 two-pore domain potassium channel | AID 488922 | actives 1.2% (n = 310,000) | B-score at 10 µM | HEK293 KCNK9, FluxOR thallium flux fluorescence; hits give low values | Q9NPC2;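 active = ratio B-score over 3 SD below the library mean, with starting fluorescence within 5 SD of its mean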;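 also: negative B-score means less thallium flux so channel inhibition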
KCNQ1 pot: human KCNQ1 channel potentiation or activation; P51787; actives 0.35% (n = 310,000); AID 2648; B-score at 10 µM; CHO-K1 KCNQ1, thallium flux FluxOR fluorescence; hits give high values;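 active = fluorescence ratio B-score, a plate-corrected score, at least three library SD, with initial intensity B-score within 5 SD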
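Material: CHO-K1 cells stably expressing KCNQ1. Medium: assay buffer for compound exposure, DMSO matched across wells. Reagent: K+/Tl+ depolarizing stimulus. Compound dosing: single-concentration screen. Times: 37 °C overnight plating, 90-min dark dye load, 20-min compound pretreatment. Technique: FluxOR Tl+ flux fluorescence.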
KCNQ1 block: human KCNQ1 channel inhibition; P51787; CHO-K1 KCNQ1, FluxOR thallium flux fluorescence; hits give high values; B-score at 10 µM; actives 1.3% (n = 310,000); AID 2642;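 active = compounds whose thallium flux B-score, printed positive for inhibition, exceeds three library SD while starting fluorescence stays within three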;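 also: channel opened by potassium depolarization with thallium stimulus after 20 min compound exposure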
hERG protect: hERG (human) protection from proarrhythmic block | Q12809 | CHO-hERG, FluxOR thallium flux, dofetilide IC70 present | activation (rescue from dofetilide block), less the hit threshold, % at 10 µM | actives 0.51% (n = 310,000);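 active = activation above the mean of controls blocked by dofetilide plus 5 SD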;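 also: thallium influx through hERG after potassium depolarization seen as dye fluorescence rise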
KCNK9 block conf: confirmation of human KCNK9 potassium channel inhibitors | shares compounds with KCNK9 block | HEK293 KCNK9 cells, FluxOR thallium flux fluorescence | inhibition, % at 10 µM | actives 43% (n = 4,900) | AID 492992;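 active = thallium signal inhibited by more than 5 SD of the compound-free buffer control wells, on both duplicate plates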;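 also: 0% = assay buffer control wells without compound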
Kir2-1 spec: tests whether KCNK9 modulators also affect mouse Kir2.1; AID 492993; shares compounds with KCNK9 block; actives 4% (n = 4,900); Kir2.1 cells, FluxOR thallium flux fluorescence; inhibition, % at 10 µM;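 active = thallium signal drop more than 5 SD beyond the mean of the no-compound control wells, seen in both duplicate plates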;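 also: signal is fluorescence rise after thallium addition divided by baseline fluorescence; plate controls were assay buffer only for no effect and full block by chlorpromazine control for full effect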
HEK293 Tl ctr: second check of KCNK9 modulator effects in non-induced HEK293 cells | shares compounds with KCNK9 block | FluxOR thallium flux | inhibition, % at 10 µM | actives 40% (n = 4,900);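 active = thallium signal drop beyond 5 SD of the untreated control mean, on both duplicate plates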;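 also: plate controls were buffer only IC0 wells for no effect and SID17386958 at its maximal inhibitory level for full effect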
* = called active by the depositor; i = inactive; . = not tested or not shown.

SMILES	PHOSPHO1 inh	KCNK3 inh	KCNK9 block	KCNQ1 pot	KCNQ1 block	hERG protect	KCNK9 block conf	Kir2-1 spec	HEK293 Tl ctr
OCc1ccccc1N=Cc1cccnc1	35	i	i	i	i	-6	.	.	.
NS(=O)(=O)c1ccc(NCc2cc(Cl)ccc2OCc2ccccc2F)cc1	22	i	-15*	i	i	-8	50%*	i	41%*
CCC(c1nnnn1CCc1ccccc1)N(Cc1ccco1)Cc1cc2cccc(C)c2[nH]c1=O (configuration not stated)	-12	i	-10*	i	7*	-12	33%*	i	30%*
CCOC(=O)C1(Cc2ccccc2C(F)(F)F)CCN(Cc2ccc(COC)o2)CC1	20	i	i	i	i	-9	i	i	i
C/C(=N/Nc1ccccc1[N+](=O)[O-])c1ccc([N+](=O)[O-])cc1	20	i	i	i	i	-8	.	.	.
CC(C)(C)n1nnnc1C(c1ccc(C(F)(F)F)cc1)N(Cc1ccc(F)cc1)Cc1ccco1 (configuration not stated)	7	i	-10*	i	i	-5	42%*	i	31%*
C/C(=N\NC(=O)COc1ccc(C(C)(C)C)cc1)c1ccccc1	36	i	i	i	i	-12	.	.	.
CCO/C(C)=C1\N=C(c2ccc(Cl)cc2)OC1=O	16	i	i	i	i	-11	.	.	.
Cc1ccc(NC2CCCN(C(=O)C3CCCC3)C2)cc1C (configuration not stated)	-23	i	i	i	i	-6	i	i	i
C=C(C(=O)c1ccccc1)C(c1ccccc1)C(C)C(=O)c1ccccc1 (configuration not stated)	4	i	-12*	i	i	-8	73%*	i	44%*
O=C(N/N=C/c1cn(-c2ccccc2)nc1-c1cccs1)c1ccccc1F	0	-9.1*	-13*	i	6*	-18	56%*	i	30%*
COCCNS(=O)(=O)c1cc(OC)c(C)cc1C	27	i	i	i	i	-7	.	.	.
S=C(c1cn(Cc2ccc(Br)cc2)c2ccccc12)N1CCOCC1	4	i	-10*	i	i	-16	34%*	i	40%*
O=C(c1ccc2c(Cl)c3c(nc2c1)CCCC3)N1CCN(c2ccc(F)cc2)CC1	21	i	i	i	i	-8	i	i	i
O=C(Nc1ccc(F)cc1F)NC1CC1	-40	i	i	i	i	-7	.	.	.
Cc1cc(C(=O)OCC(=O)N(C)c2c(N)n(Cc3ccccc3)c(=O)[nH]c2=O)c(C)n1-c1ccccc1	.	i	.	.	.	.	.	.	.
O=[N+]([O-])C(/C=C(\Cl)[N+](=O)[O-])=C(N1CCCCC1)N1CCCCC1	-23	i	i	i	i	-4	.	.	.
COc1ccc(C2Nc3cc(OC)ccc3-n3cccc32)cc1 (configuration not stated)	-1	i	i	i	i	-10	i	i	i
CC(C1CC2CCC1C2)n1c(-c2cccs2)n[nH]c1=S (configuration not stated)	-114	i	-11*	i	i	-4	54%*	i	i
O=C(/C=C/c1cccs1)c1cc(Br)ccc1OC(=O)N1CCOCC1	-11	i	-9.8*	i	i	-3	30%*	i	23%*
CC(C)(C)c1ccc(OCC(=O)NNC(=S)NC(=O)c2ccco2)c(Br)c1	-63	i	i	56*	i	-13	i	i	i
